Data set [1] concerns Hepacivirus hominis. Description: Inhibition of recombinant HCV hexa histidine-tagged NS5B Cdelta21 RNA dependent RNA polymerase expressed in Escherichia coli at 50 uM after 60 mins by liquid scintillation counting analysis.
A short description of data set [2]: Selectivity index, ratio of CC50 for human Huh7.5 cells to EC50 for HCV genotype 1b infected in HuH7/Rep-Feo1b cells. On the set-up: species or system Huh-7.
Data set [3] is described as follows: Cytotoxicity against human Huh7.5 cells after 48 hrs by MTS assay. Conditions: huh-7, 48 h. Format: cell-based. In short, it runs like this:
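Parental Huh7.5 cells grown in DMEM with 10% FCS without G418, 37 °C, 5% CO2; treated at 6–8 doses for 48 h. Viability by MTS bioreduction to formazan; CC50 as concentration halving MTS conversion relative to DMSO controls, mean ± SD of three independent experiments.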

The subject of data set [4] is Hepatitis C virus (isolate Con1). Description: Inhibition of HCV Con1 genotype 1b C-terminal His-tagged NS3 helicase lacking N-terminal protease using fluorescent DNA as substrate at 500 uM. In outline:
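Molecular beacon unwinding assay: 12.5 nM NS3h, 5 nM fluorescent DNA substrate, 1 mM ATP, 25 mM MOPS pH 6.5, 1.25 mM MgCl2, 5% DMSO, 5 µg/ml BSA, 0.01% Tween20, 0.05 mM DTT; compounds up to 500 μM.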

For data set [5], the system named is Hepatitis C virus. The data set can be described thus: Antiviral activity against HCV genotype 1b infected in HuH7/Rep-Feo1b cells by firefly luciferase reporter gene assay. It is filed as functional, cell-based, Hepacivirus hominis. Conditions: Huh-7. In outline: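 Huh7 cells carrying autonomously replicating gt 1b replicon with firefly luciferase reporter; ~1×10^4 cells/well treated 48 h, 1.0% DMSO final. Primary screen at 50 μM; actives titrated over 8–12 quarter-log dilutions. Luciferase signal relative to DMSO-treated controls; EC50 from dose-response curves, mean ± SD of three independent experiments.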
On the technique in general: In a reporter assay the amount or activity of a reporter protein is the signal.

Data set [6] concerns Hepatitis C virus. The data set can be described thus: Antiviral activity against HCV genotype 2a infected in HuH7.5-FGR-JC1_Rluc2A cells by […]. It is filed as functional, Hepacivirus hominis.
In data set [7] the test system is Hepatitis C virus. The data set can be described thus: Antiviral activity against HCV genotype 2a infected in HuH7.5-FGR-JC1_Rluc2A cells at 50 uM by […] luciferase reporter gene assay. Format: functional, Hepacivirus hominis.
The nature of data set [8]: Selectivity index, ratio of CC50 for human Huh7.5 cells to EC50 for HCV genotype 2a infected in HuH7.5-FGR-JC1_Rluc2A cells. Further details: species or system Huh-7.
Data set [9] is described as follows: Inhibition of HCV Con1 genotype 1b C-terminal His-tagged NS3 helicase lacking N-terminal protease using ATP/RNA as substrate after 15 mins by malachite green-based assy. On the set-up: species or system Hepatitis C virus (isolate Con1). In short, it runs like this: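 NS3h (con1 gt 1b, C-terminal His-tag, protease-deleted) at 4 nM with 1 μM polyU RNA (nucleotide), 25 mM MOPS pH 6.5, 1.25 mM MgCl2, 1 mM ATP, 33 µg/ml BSA, 0.07% Tween 20, 0.3 mM DTT, 10% DMSO; started with ATP, 15 min, 37 °C. Phosphate by malachite green, A630. Two-fold series 0.5 mM–0.78 µM, duplicate; variable-slope fit, mean ± SD.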

Data set [10] deals with Hepatitis C virus. The data set can be described thus: Antiviral activity against HCV genotype 1b infected in HuH7/Rep-Feo1b cells at 50 uM by firefly luciferase reporter gene assay. Format: functional, Hepacivirus hominis. The following applies: Huh-7. In outline: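 Replicon reporter cells (gt 1b in Huh7/Rep-Feo1b, firefly luciferase; gt 2a in Huh7.5-FGR-JC1-Rluc2A, Renilla luciferase) kept in DMEM with 10% FCS and 0.5 mg/mL G418, 37 °C, 5% CO2. About 1×10^4 cells per well were treated at 50 μM for 48 h in 1.0% DMSO. Luciferase signal was read relative to DMSO-treated cells as % inhibition.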

Data set [11] in a line: Effect on anti-oxidant response element (unknown origin)-mediated HCV replication in human MH14 cells transfected with p3xARE-Luc by luciferase reporter gene assay. It is filed as ADME, cell-based. In outline: (§1)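 MH-14 replicon cells transfected with 300 ng of the reporter plasmid (pCOX-2-FLuc, pHO-1-Luc, pISRE-Luc or p3xARE-Luc); 16 h later treated with compound at 5, 10 and 25 μM or DMSO for 48 h. Firefly luciferase read, normalized to Renilla luciferase for transfection efficiency.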

Data set [12] has as its system Internal ribosome entry site (IRES). The data set can be described thus: Effect on HCV IRES-mediated translation infected in human Huh 7.5 cells by dual-glo luciferase assay. It is filed as cell-based. Conditions: Hepacivirus hominis.
A short description of data set [13]: Effect on interferon-stimulated response element (unknown origin)-mediated HCV replication in human MH14 cells transfected with pISRE-Luc by luciferase reporter gene assay. It is filed as ADME, cell-based. In short, it runs like this: as §1
Data set [14] concerns the target T1, Prostaglandin G/H synthase 2 (Homo sapiens, UniProt P35354).
T1 sequence (P35354 whole entry): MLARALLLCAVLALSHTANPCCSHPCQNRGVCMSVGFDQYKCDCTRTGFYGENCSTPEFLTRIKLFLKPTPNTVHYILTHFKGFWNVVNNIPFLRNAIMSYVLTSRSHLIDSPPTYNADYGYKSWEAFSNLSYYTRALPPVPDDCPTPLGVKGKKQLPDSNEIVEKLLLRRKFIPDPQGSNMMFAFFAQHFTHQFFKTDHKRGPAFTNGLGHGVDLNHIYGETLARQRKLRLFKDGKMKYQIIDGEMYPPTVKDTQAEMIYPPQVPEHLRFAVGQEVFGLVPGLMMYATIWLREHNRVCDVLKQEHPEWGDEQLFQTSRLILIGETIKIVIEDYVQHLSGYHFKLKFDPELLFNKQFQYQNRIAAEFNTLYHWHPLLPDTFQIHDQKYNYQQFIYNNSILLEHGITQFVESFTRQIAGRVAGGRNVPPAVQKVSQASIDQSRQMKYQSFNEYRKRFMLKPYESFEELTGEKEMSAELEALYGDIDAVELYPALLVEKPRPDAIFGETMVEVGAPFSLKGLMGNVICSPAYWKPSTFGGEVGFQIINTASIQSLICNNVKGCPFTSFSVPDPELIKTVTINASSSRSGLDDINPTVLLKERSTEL
Description: Effect on cyclooxygenase-2 (unknown origin)-mediated HCV replication in human MH14 cells transfected with pCOX-2-Fluc by luciferase reporter gene assay. Format: ADME, cell-based. In short, it runs like this:
as §1

Data set [15] relates to Hepatitis C virus. Description: Antiviral activity against HCV genotype 1b infected in human MH14 cells assessed as inhibition of replication after 48 hrs by RT-PCR analysis. Format: functional. The following applies: Hepacivirus hominis. In short, it runs like this: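 Stable gt 1b subgenomic replicon cells (MH-14), reporter-free, exposed to compound; total RNA isolated by spin-column kit, quantified spectrophotometrically, and HCV RNA measured by quantitative RT-PCR.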

Data set [16] addresses T2, Heme oxygenase 1 (Homo sapiens, UniProt P09601).
T2 sequence (P09601 whole entry): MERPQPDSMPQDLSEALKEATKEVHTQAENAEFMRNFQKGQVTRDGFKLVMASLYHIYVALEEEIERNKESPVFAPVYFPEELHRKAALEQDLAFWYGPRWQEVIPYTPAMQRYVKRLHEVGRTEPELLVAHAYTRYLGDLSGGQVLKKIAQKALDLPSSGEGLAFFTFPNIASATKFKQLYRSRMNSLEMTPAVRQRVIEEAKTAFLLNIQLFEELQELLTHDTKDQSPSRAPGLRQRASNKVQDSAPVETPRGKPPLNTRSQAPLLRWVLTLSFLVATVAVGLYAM
The data set can be described thus: Effect on heme oxygenase-1 (unknown origin)-mediated HCV replication in human MH14 cells transfected with pHO-1-Luc by luciferase reporter gene assay. Format: ADME, cell-based. In outline: as §1

Calls of active or inactive are those of the source. The calls are words filed in the database; no cut-off is given here. Where only a bound is given, the exact number is not on record here.

What is called inhibition is the percentage by which the read-out fell short of the control. By CC50 is commonly meant the concentration giving 50% cytotoxicity. In general, EC50 refers to the concentration giving half of the maximal effect. A lower EC50 goes with greater potency. What is called IC50 is the concentration needed to halve the response being measured.

As to `O=[N+]([O-])c1ccc(-c2cc3c(n2Cc2ccccc2)CCCC3)cc1`, the inhibition entry in [1] and in [4] was “inactive” each time. Further, the “Ratio CC50/EC50” value in data set [2] turned out to be 13; in [8], 27. The molecule also displayed a cytotoxic concentration (CC50) in data set [3] above 200 µM. The EC50 in [5] was 15 µM; in data set [6], 7.3 µM. Moreover, the inhibition at 50 µM in data set [7] worked out at 98%; in [10], 75%. In data set [9], this molecule registered a half-maximal inhibitory concentration (IC50) above 1000 µM.

For the molecule `c1ccc(Cn2c(-c3ccccc3)cc3c2CCCC3)cc1`, the inhibition entry in data set [1], in [4] and in data set [12] was “inactive” each time. For the same molecule, the “Ratio CC50/EC50” value was determined as 10 in data set [2] and 32 in [8]. Moreover, it took 80.8 µM to reach half-maximal cytotoxicity in data set [3] (CC50). The “inhibition (INH)” value in data set [11], in data set [13], in data set [14] and in data set [16] was “Not Active” in each case. The EC50 stood at 7.9 µM in data set [5] and 2.6 µM in [6]. The inhibition at 50 µM in data set [7] turned out to be 99%; in data set [10], 95%. For the same molecule, in [15], the inhibition result is “Dose-dependent effect”. For the same molecule, in data set [9], the half-maximal inhibitory concentration (IC50) is above 1000 µM.

For the molecule `Fc1ccc(-n2c(-c3ccccc3)cc3c2CCCC3)cc1`, the inhibition entry in data set [1] and in [4] was “inactive” in each case. The entries for the “Ratio CC50/EC50” value in data set [2] and in data set [8] were above 7 and above 16, respectively. In addition, the CC50 in data set [3] is above 200 µM. Moreover, the concentration giving a half-maximal response (EC50) in data set [5] was 29.2 µM; in data set [6] it was 12.3 µM. For the same molecule, the inhibition at 50 µM in data set [7] was 66%; in data set [10], 71%. The IC50 in data set [9] is above 1000 µM.

Consider `COc1ccc(-c2cc3c(n2Cc2ccccc2)CCCC3)cc1`, for which the inhibition entry in data set [1] and in data set [4] was “inactive” in each case. The “Ratio CC50/EC50” value in data set [2] amounted to 12; in [8], 28. In addition, in [3], the midpoint of cytotoxicity, the CC50, lay at 137 µM. For the same molecule, the 50% effective concentration (EC50) in data set [5] came out at 11.8 µM; in [6] it was 4.9 µM. Moreover, the inhibition at 50 µM is 96% in data set [7] and 99% in data set [10]. Further, in [9], the IC50 was above 1000 µM.

With `Oc1ccccc1-c1cc2c(n1Cc1ccccc1)CCCC2`, the “Ratio CC50/EC50” value was determined as 5 in data set [2] and 8 in data set [8]. The molecule also had a half-maximal cytotoxic concentration (CC50) in data set [3] of 48.9 µM. The EC50 amounted to 9.2 µM in [5] and 6.5 µM in data set [6]. Further, the inhibition at 50 µM turned out to be 99% in data set [7] and 96% in data set [10].

In the case of `Nc1ccc(-c2cc3c(n2Cc2ccccc2)CCCC3)cc1`, the inhibition entry in [1] and in data set [4] was “inactive” each time. Moreover, the “Ratio CC50/EC50” value turned out to be 9 in data set [2] and 13 in data set [8]. The same molecule yielded a CC50 in data set [3] of 110 µM. For the same molecule, the EC50 in data set [5] stood at 12.4 µM; in [6], 8.7 µM. Besides, the inhibition at 50 µM in data set [7] was determined as 88%; in data set [10], 66%. The molecule further had an IC50 in data set [9] of 417 µM.

For the origin of these results see ChEMBL document CHEMBL3414521, “Discovery of the 2-phenyl-4,5,6,7-Tetrahydro-1H-indole as a novel anti-hepatitis C virus targeting scaffold” (Eur J Med Chem, 2015).
